Assay results published in ChEMBL document CHEMBL1135662, “Effects of isoprenoid analogues of SDB-ethylenediamine on multidrug resistant tumor cells alone and in combination with chemotherapeutic drugs” (J Med Chem, 2002).
Structures can show the parent of a compound that is named as a salt.

Tests used:
[1] = Partition coefficient (logP); type: physicochemical; settings: octanol/water
[2] = Cytotoxicity against cell line 2SC/20 of hamster determined by MTT test; settings: Mesocricetus auratus
[3] = Cytotoxicity against HET-SR-2SC-LNM cell line of hamster determined by MTT test; settings: Mesocricetus auratus
[4] = Inhibitory concentration against the growth of 2SC/20 cell line after 72 hr of drug exposure by MTT test; settings: Mesocricetus auratus
[5] = Inhibitory concentration against the growth of HET-SR-2SC-LNM cell line after 72 hr of drug exposure by MTT test; settings: Mesocricetus auratus
[6] = Cytotoxicity against cell line COR/L23P determined by MTT test; type: functional; settings: Homo sapiens
Method in brief: (§1)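 MTT assay after 72 h exposure, in duplicate. Human lung carcinoma COR L23/P and its adriamycin-selected MRP-mediated subline COR L23/R seeded at 5×10^3 per 200 µL. K562 leukemia cells and K562 transduced with human MDR1 (not drug-selected) seeded at 3×10^4 per 200 µL. MTT 3 h, read at 540 nm. Mean ± SE of three experiments.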

[7] = Cytotoxicity against cell line COR/L23R and MRP determined by MTT test; type: functional; settings: Homo sapiens, COR-L23/R
Method in brief: as §1, with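 “200 µL. Non-fibroblast lines grown in RPMI-1640 with 5% FBS. MTT 3” for “200 µL. MTT 3”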

[8] = tested on: K562; assay: Cytotoxicity against cell line K562i/S9 and pgp determined by MTT test; type: functional, cell-based; settings: Homo sapiens
Method in brief: as §1, with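 “200 µL. Non-fibroblast lines grown in RPMI-1640 with 5% FBS. MTT 3” for “200 µL. MTT 3”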

[9] = tested on: K562; assay: Cytotoxicity against cell line K562 determined by MTT test; type: functional, cell-based; settings: Homo sapiens
Method in brief: as §1, with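 “200 µL. Non-fibroblast lines grown in RPMI-1640 with 5% FBS. MTT 3” for “200 µL. MTT 3”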

[10] = Cytotoxicity against cell line McA RH 7777 determined by MTT test; type: functional; settings: Rattus norvegicus, McA-RH7777
[11] = Cytotoxicity against cell line McA RH 7777/0.4 and Pgp determined by MTT test; type: functional; settings: Rattus norvegicus, McA-RH7777
[12] = organism: Homo sapiens; assay: Cytotoxicity against cell line mS determined by MTT test; type: functional
[13] = Index of sensitisation (IS) calculated as mean IC50 for cells incubated with ADM and of 2SC/2O; type: functional
Method in brief: (§2)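 HET-SR-2SC-LNM or 2SC/20 cells exposed for 72 h to a vinblastine or adriamycin dose series, alone or with modulator at 5 µM. IC50 by MTT (540 nm). IS is the mean IC50 with the drug alone divided by the mean IC50 with drug plus modulator. Four repeats.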

[14] = Index of sensitisation (IS) calculated as mean IC50 for cells incubated with ADM and of HET-SR-2SC-LNM; type: functional; method in brief: as §2
[15] = Index of sensitisation (IS) calculated as mean IC50 for cells incubated with VBL and of 2SC/2O; type: functional; method in brief: as §2
[16] = Index of sensitisation (IS) calculated as mean IC50 for cells incubated with VBL and of HET-SR-2SC-LNM; type: functional; method in brief: as §2
[17] = organism: Homo sapiens; assay: Cytotoxicity against cell line mS/0.5 and pgp determined by MTT test; type: functional
[18] = Cytotoxicity against cell line HET-SR-2SC-LNM of hamster determined by MTT test; settings: Mesocricetus auratus
[19] = Inhibitory concentration against the growth of 2SC/20 cell line after 72 hr of drug exposure by MTT test; type: functional, Cricetulus griseus
Method in brief: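 Syrian hamster embryo fibroblasts (parental line or its colchicine-selected Pgp-positive 2SC/20 subline), grown in DMEM with 5% FBS at 37 °C, 5% CO2; selective agent withdrawn 2 days before use. (3–4) × 10³ cells per well, treated 16 h after plating, exposed 72 h. MTT (2 mg/mL solution) added for 3 h, formazan dissolved in acidified DMSO, absorbance read at 540 nm.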

[20] = Inhibitory concentration against the growth of HET-SR-2SC-LNM cell line after 72 hr of drug exposure by MTT test; type: functional, Cricetulus griseus
[21] = Cytotoxicity against cell line […] and MRP determined by MTT test; type: functional; settings: Homo sapiens; method in brief: as §1
[22] = Index of sensitisation (IS)in presence of ADM and HET-SR-2SC-LNM; type: functional; method in brief: as §2
[23] = Index of sensitisation (IS)in presence of ADM and 2SC/2O; type: functional; method in brief: as §2
[24] = Index of sensitisation (IS)in presence of VBL and HET-SR-2SC-LNM; type: functional; method in brief: as §2
[25] = Index of sensitisation (IS)in presence of VBL and 2SC/2O; type: functional; method in brief: as §2
[26] = Cytotoxicity against cell line 2SC/20 determined by MTT test; settings: Mesocricetus auratus
[27] = Cytotoxicity against cell line HET-SR-2SC-LNM determined by MTT test; settings: Mesocricetus auratus
[28] = Intracellular uptake of drug in presence of ADM and VRP in 2SC/20 cell line; settings: Mesocricetus auratus
[29] = Intracellular uptake of drug in presence of 3H VBL and VRP in 2SC/20 cell line; settings: Mesocricetus auratus
[30] = Intracellular uptake of drug in presence of ADM and VRP in HET-SR-2SC-LNM cell line; settings: Mesocricetus auratus
[31] = Intracellular uptake of drug in presence of 3H VBL and VRP in HET-SR-2SC-LNM cell line; settings: Mesocricetus auratus
[32] = Intracellular uptake of drug in presence of ADM and in absence of VRP in 2SC/20 cell line; settings: Mesocricetus auratus
[33] = Intracellular uptake of drug in presence of 3H VBL and in absence of VRP in 2SC/20 cell line; settings: Mesocricetus auratus
[34] = Intracellular uptake of drug in presence of ADM and absence of VRPin HET-SR-2SC-LNM cell line; settings: Mesocricetus auratus
[35] = Intracellular uptake of drug in presence of 3H VBL and absence of VRPin HET-SR-2SC-LNM cell line; settings: Mesocricetus auratus

With `COc1ccc(CNCCNCc2ccc(OC)c(OC)c2)cc1OC` as the compound, how does the logP [1] read?
Its logP is 3.78.

What about the IC50 [2] of the same compound?
The IC50 was 470 µM.

And the IC50 [3]?
The IC50 was 520 µM.

Which results are given for `CC[C@]1(O)C[C@@H]2CN(CCc3c([nH]c4ccccc34)[C@@](C(=O)OC)(c3cc4c(cc3OC)N(C)[C@H]3[C@@](O)(C(=O)OC)[C@H](OC(C)=O)[C@]5(CC)C=CCN6CC[C@]43[C@@H]65)C2)C1` [VINBLASTINE]?
IC50 [4]: 0.246 µM; IC50 [5]: 0.018 µM

With `COc1cc2c(c(OC)c1OC)-c1ccc(OC)c(=O)cc1[C@@H](NC(C)=O)CC2` [COLCHICINE] as the compound, how does the IC50 [4] read?
The IC50 was 0.5 µM.

What about the IC50 [5] of the same compound?
The IC50 was 0.025 µM.

For `COc1ccc(CNCCN(C/C=C(\C)CCC=C(C)C)Cc2ccc(OC)c(OC)c2)cc1OC.Cl`, which logP [1] is on record?
The logP was 4.51.

What about the IC50 [6] of the same compound?
The IC50 was 25 µM.

And the IC50 [7]?
Its IC50 is 13 µM.

And the IC50 [8]?
Its IC50 is 125 µM.

What about the IC50 [9] of the same compound?
The IC50 was 125 µM.

What about the IC50 [10] of the same compound?
Its IC50 is 55 µM.

And the IC50 [11]?
The IC50 was 20 µM.

And the IC50 [12]?
The IC50 was 40 µM.

What about the IS [13] of the same compound?
Its IS is 12.

What about the IS [14] of the same compound?
The IS was 2.

What about the IS [15] of the same compound?
Its IS is 11.

What about the IS [16] of the same compound?
The IS was 8.

What about the IC50 [17] of the same compound?
The IC50 was 18 µM.

What about the IC50 [2] of the same compound?
Its IC50 is 10 µM.

What about the IC50 [18] of the same compound?
Its IC50 is 15 µM.

For BLEOMYCIN, which IC50 [19] is on record?
Its IC50 is 0.517 µM.

What about the IC50 [20] of the same compound?
The IC50 was 0.519 µM.

Which results are given for `COc1ccc(CNCCN(C/C=C(\C)CC/C=C(\C)CC/C=C(\C)CC/C=C(\C)CC/C=C(\C)CC/C=C(\C)CC/C=C(\C)CC/C=C(\C)CCC=C(C)C)Cc2ccc(OC)c(OC)c2)cc1OC`?
IC50 [21]: > 200 µM; IC50 [6]: > 200 µM; IC50 [8]: 250 µM; IC50 [9]: 250 µM; IC50 [10]: 65 µM; IC50 [11]: 55 µM; IC50 [12]: 86 µM; IS [22]: 2; IS [23]: 6; IS [24]: 1; IS [25]: 4; IC50 [17]: 45 µM; IC50 [26]: 20 µM; IC50 [27]: 80 µM

With `COc1ccc(CNCCN(C/C=C(\C)CC/C=C(\C)CCC=C(C)C)Cc2ccc(OC)c(OC)c2)cc1OC` as the compound, how does the IS [13] read?
The IS was 12.

And the IS [14]?
The IS was 2.

And the IS [15]?
Its IS is 12.

And the IS [16]?
Its IS is 6.

What about the IC50 [27] of the same compound?
Its IC50 is 35 µM.

And the IC50 [2]?
Its IC50 is 13 µM.

For `COc1ccc(CCN(C)CCCC(C#N)(c2ccc(OC)c(OC)c2)C(C)C)cc1OC` (configuration not stated) [VERAPAMIL HYDROCHLORIDE], which IC50 [8] is on record?
Its IC50 is 100 µM.

And the IC50 [9]?
Its IC50 is 100 µM.

What about the IC50 [11] of the same compound?
Its IC50 is 470 µM.

And the IS [22]?
The IS was 2.

What about the IS [23] of the same compound?
Its IS is 11.

And the IS [24]?
Its IS is 4.

What about the IS [25] of the same compound?
The IS was 11.

What about the IC50 [17] of the same compound?
Its IC50 is 230 µM.

What about the drug uptake [28] of the same compound?
The drug uptake was 289 pmol/30 min.

And the drug uptake [29]?
Its drug uptake is 23 pmol/mg protein.

And the drug uptake [30]?
The drug uptake was 310 pmol/30 min.

What about the drug uptake [31] of the same compound?
The drug uptake was 29 pmol/mg protein.

What about the drug uptake [32] of the same compound?
Its drug uptake is 132 pmol/30 min.

What about the drug uptake [33] of the same compound?
Its drug uptake is 10 pmol/mg protein.

And the drug uptake [34]?
Its drug uptake is 235 pmol/30 min.

And the drug uptake [35]?
Its drug uptake is 22 pmol/mg protein.

With `COc1cccc2c1C(=O)c1c(O)c3c(c(O)c1C2=O)C[C@@](O)(C(=O)CO)C[C@@H]3O[C@H]1C[C@H](N)[C@H](O)[C@H](C)O1` [DOXORUBICIN] as the compound, how does the IC50 [4] read?
Its IC50 is 0.62 µM.

What about the IC50 [5] of the same compound?
Its IC50 is 0.052 µM.
